Assay results reported in ChEMBL document CHEMBL5678806, “NMS-P937, an orally available, specific small-molecule polo-like kinase 1 inhibitor with antitumor activity in solid and hematologic malignancies” (Mol Cancer Ther, 2012).
Activity calls are given as the source filed them. The rule behind the calls is not given here.

Legend:
[1] = Inhibition of CDK2/CycA (unknown origin) in presence of [gamma-33P]ATP; set-up: species or system Homo sapiens
[2] = Inhibition of AUR1 (unknown origin) in presence of [gamma-33P]ATP; set-up: species or system Homo sapiens
[3] = target: Epidermal growth factor receptor (Homo sapiens, UniProt P00533); test: Inhibition of EGFR1 (unknown origin) in presence of [gamma-33P]ATP
[4] = target: Tyrosine-protein kinase JAK3 (Homo sapiens, UniProt P52333); test: Inhibition of JAK3 (unknown origin) in presence of [gamma-33P]ATP
[5] = target: Maternal embryonic leucine zipper kinase (Homo sapiens) (UniProt Q14680); test: Inhibition of MELK (unknown origin) at 10 micromol/L in presence of [gamma-33P]ATP relative to control; settings: dose 10.0 µmol/L
[6] = target: ALK tyrosine kinase receptor (Homo sapiens) (UniProt Q9UM73); test: Inhibition of N-terminal His6-tagged recombinant human ALK (1058 to end residues) expressed in baculovirus infected Sf21 cells assessed as residual activity at 0.1 uM relative to control
[7] = target: CDK9/cyclin T1 (Homo sapiens) (UniProt O60563+P50750); test: Inhibition of C-terminal 6His-tagged full-length recombinant human CDK9/ full-length human cyclin T1 expressed in baculovirus infected Sf21 cells assessed as residual activity at 0.1 uM relative to control
[8] = target: Insulin receptor-related protein (Homo sapiens) (UniProt P14616); test: Inhibition of N-terminal 6His-tagged recombinant human IRR (944 to 1266 residues) expressed in baculovirus infected Sf21 cells assessed as residual activity at 1 uM relative to control
[9] = target: Serine/threonine-protein kinase TBK1 (Homo sapiens) (UniProt Q9UHD2); test: Inhibition of N-terminal His6-tagged recombinant full-length human TBK1 expressed in baculovirus infected Sf21 cells assessed as residual activity at 1 uM relative to control
[10] = target: BDNF/NT-3 growth factors receptor (Homo sapiens) (UniProt Q16620); test: Inhibition of N-terminal His6 tagged recombinant human TrkB (455 to end residues) expressed in baculovirus infected Sf21 cells assessed as residual activity at 1 uM relative to control
[11] = system: U-87 MG; test: Antiproliferative activity against human U-87 MG cells assessed as inhibition of cell growth incubated for 72 hrs by cell-titer glo assay; type: functional, cell-based, U-87MG ATCC
[12] = system: HCC1937; test: Antiproliferative activity against human HCC1937 cells assessed as inhibition of cell growth incubated for 72 hrs by cell-titer glo assay; type: functional, cell-based; settings: HCC1937, 72 h
Method in brief: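 Cells seeded at 10,000–30,000/cm² (adherent) or 100,000/mL (nonadherent) in medium with 10% fetal calf serum; after 24 h, treated in duplicate with serial dilutions for 72 h. Viable cell number read by CellTiter-Glo luminescence; IC50 from sigmoidal fit; at least two independent experiments.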

[13] = system: BT-474; test: Antiproliferative activity against human BT-474 cells assessed as inhibition of cell growth incubated for 72 hrs by cell-titer glo assay; type: functional, cell-based; settings: BT-474, 72 h
Method in brief: (§1)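 Cells seeded 10,000–30,000/cm² (adherent) or 100,000/mL (suspension) in medium with 10% fetal calf serum; after 24 h treated in duplicate with serial dilutions for 72 h. Viable cells read by CellTiter-Glo luminescence; IC50 from sigmoidal fit; at least two independent experiments.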

[14] = system: SW948; test: Antiproliferative activity against human SW948 cells assessed as inhibition of cell growth incubated for 72 hrs by cell-titer glo assay; type: functional, cell-based; settings: SW948, 72 h
[15] = system: NCI-H1650; test: Antiproliferative activity against human NCI-H1650 cells assessed as inhibition of cell growth incubated for 72 hrs by cell-titer glo assay; type: functional, cell-based; settings: NCI-H1650, 72 h
Method in brief: (§2)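 Cells from ATCC or ECACC, kept in supplier-recommended medium with 1% penicillin-streptomycin at 37°C, 5% CO₂. Seeded at 10,000–30,000/cm² (adherent) or 100,000/mL (nonadherent) in medium with 10% fetal calf serum. Dosed after 24 h in duplicate with serial dilutions. Viable cells read by CellTiter-Glo 72 h later. IC50 from sigmoidal fit. At least two independent experiments.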

[16] = system: NCI-H358; test: Antiproliferative activity against human NCI-H358 cells assessed as inhibition of cell growth incubated for 72 hrs by cell-titer glo assay; type: functional, cell-based; settings: NCI-H358, 72 h; method in brief: as §2
[17] = system: CAPAN-1; test: Antiproliferative activity against human CAPAN-1 cells assessed as inhibition of cell growth incubated for 72 hrs by cell-titer glo assay; type: functional, cell-based; settings: CAPAN-1, 72 h; method in brief: as §1
[18] = system: SK-MEL-2; test: Antiproliferative activity against human SK-MEL-2 cells assessed as inhibition of cell growth incubated for 72 hrs by cell-titer glo assay; type: functional, cell-based; settings: SK-MEL-2, 72 h
[19] = system: NALM-6; test: Antiproliferative activity against human NALM-6 cells assessed as inhibition of cell growth incubated for 72 hrs by cell-titer glo assay; type: functional, cell-based; settings: NALM-6, 72 h; method in brief: as §2
[20] = system: Toledo; test: Antiproliferative activity against human Toledo cells assessed as inhibition of cell growth incubated for 72 hrs by cell-titer glo assay; type: functional, cell-based
[21] = system: OPM-2; test: Antiproliferative activity against human OPM-2 cells assessed as inhibition of cell growth incubated for 72 hrs by cell-titer glo assay; type: functional, cell-based; settings: OPM-2, 72 h; method in brief: as §2
[22] = system: U-266; test: Antiproliferative activity against human U-266 cells assessed as inhibition of cell growth incubated for 72 hrs by cell-titer glo assay; type: functional, cell-based; settings: U-266, 72 h
[23] = system: NCI-H929; test: Antiproliferative activity against human NCI-H929 cells assessed as inhibition of cell growth incubated for 72 hrs by cell-titer glo assay; type: functional, cell-based; settings: NCI-H929, 72 h; method in brief: as §2
[24] = Oral bioavailability in nu/nu mouse at 10 mg/kg by LC-MS analysis; type: ADME, organism-based; settings: in vivo
[25] = system: NHDF; test: Induction of mitosis in human NHDF cells at 0.0001 to 100 uM incubated for >= 24 hrs followed by compound washout by cell titer glow assay; type: toxicity, cell-based; settings: dose 0.0001-100 µM
[26] = system: A2780; test: Induction of DNA damage in human A2780 cells assessed as H2AX phosphorylation at 0.5 to 1 uM incubated for 8 hrs followed by compound washout and measured after 24 to 48 hrs by Western blotting analysis; type: functional, cell-based; settings: dose 0.5-1 µM
[27] = system: HT-29; test: Antitumor activity against human HT-29 cells xenografted in nu/nu mouse assessed as tumor growth inhibition at 60 mg/kg, po administered for 10 days; type: functional, organism-based; settings: time 10.0 day
[28] = Antitumor activity against human Acute myeloid leukemic cell xenografted in nu/nu mouse assessed as increase in median survival time at 120 mg/kg, po administered for 2 days and measured after 10 days (reference value: 34 days); type: functional, Leukemia cell; settings: time 2 day
[29] = system: A2780; test: In vivo inhibition of PLK1 in human A2780 cells xenografted in nu/nu mouse assessed as increased TCTP phosphorylation on Ser46 at 60 mg/kg, po administered for 6 to 12 hrs hrs by Western blotting analysis; type: functional, organism-based; settings: time lower 6.0 hrs, time upper […]
[30] = target: 3-phosphoinositide-dependent protein kinase 1 (Homo sapiens) (UniProt O15530); test: Inhibition of N-terminal His6-tagged recombinant human PDK1 (52 to end residues) expressed in baculovirus infected Sf21 cells assessed as residual activity at 0.1 uM relative to control

Maternal embryonic leucine zipper kinase (Homo sapiens), sequence (Q14680 whole entry, looked up): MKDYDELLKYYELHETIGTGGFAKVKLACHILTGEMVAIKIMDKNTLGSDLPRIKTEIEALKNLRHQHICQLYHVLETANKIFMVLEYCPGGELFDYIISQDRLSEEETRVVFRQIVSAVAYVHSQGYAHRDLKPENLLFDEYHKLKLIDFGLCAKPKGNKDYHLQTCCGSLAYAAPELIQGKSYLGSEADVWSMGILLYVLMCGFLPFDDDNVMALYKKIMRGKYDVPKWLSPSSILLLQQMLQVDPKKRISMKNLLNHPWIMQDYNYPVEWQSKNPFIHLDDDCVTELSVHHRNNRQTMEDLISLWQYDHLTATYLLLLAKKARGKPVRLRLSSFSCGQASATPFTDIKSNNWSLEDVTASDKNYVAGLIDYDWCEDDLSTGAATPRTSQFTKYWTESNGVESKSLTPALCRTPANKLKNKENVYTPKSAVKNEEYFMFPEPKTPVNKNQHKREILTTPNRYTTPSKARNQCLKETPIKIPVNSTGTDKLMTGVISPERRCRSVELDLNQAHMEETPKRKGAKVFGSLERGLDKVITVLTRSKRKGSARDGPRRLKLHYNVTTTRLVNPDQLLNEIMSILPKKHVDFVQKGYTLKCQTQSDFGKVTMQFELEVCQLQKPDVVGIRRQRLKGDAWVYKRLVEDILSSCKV
Serine/threonine-protein kinase TBK1 (Homo sapiens), sequence (Q9UHD2 whole entry): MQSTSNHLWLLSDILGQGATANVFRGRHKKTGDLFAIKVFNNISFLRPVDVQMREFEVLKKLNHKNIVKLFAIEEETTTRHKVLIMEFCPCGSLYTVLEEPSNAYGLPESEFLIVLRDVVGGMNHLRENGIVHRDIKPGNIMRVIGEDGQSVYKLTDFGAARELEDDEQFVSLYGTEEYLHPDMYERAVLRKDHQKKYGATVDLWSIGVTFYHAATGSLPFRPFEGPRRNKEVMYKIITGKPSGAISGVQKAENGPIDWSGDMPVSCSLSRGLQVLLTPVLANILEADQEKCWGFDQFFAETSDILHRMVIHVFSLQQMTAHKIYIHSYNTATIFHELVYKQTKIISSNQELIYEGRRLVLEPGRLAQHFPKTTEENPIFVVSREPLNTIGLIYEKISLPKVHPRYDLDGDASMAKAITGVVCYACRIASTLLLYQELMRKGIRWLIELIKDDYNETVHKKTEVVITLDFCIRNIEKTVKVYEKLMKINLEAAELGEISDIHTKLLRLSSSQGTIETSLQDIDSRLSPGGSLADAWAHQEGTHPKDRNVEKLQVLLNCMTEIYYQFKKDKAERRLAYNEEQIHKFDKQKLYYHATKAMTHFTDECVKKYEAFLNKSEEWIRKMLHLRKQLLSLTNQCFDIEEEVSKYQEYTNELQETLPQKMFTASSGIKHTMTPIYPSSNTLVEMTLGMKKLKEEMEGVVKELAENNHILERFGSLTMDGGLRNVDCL
Epidermal growth factor receptor, sequence (P00533 whole entry): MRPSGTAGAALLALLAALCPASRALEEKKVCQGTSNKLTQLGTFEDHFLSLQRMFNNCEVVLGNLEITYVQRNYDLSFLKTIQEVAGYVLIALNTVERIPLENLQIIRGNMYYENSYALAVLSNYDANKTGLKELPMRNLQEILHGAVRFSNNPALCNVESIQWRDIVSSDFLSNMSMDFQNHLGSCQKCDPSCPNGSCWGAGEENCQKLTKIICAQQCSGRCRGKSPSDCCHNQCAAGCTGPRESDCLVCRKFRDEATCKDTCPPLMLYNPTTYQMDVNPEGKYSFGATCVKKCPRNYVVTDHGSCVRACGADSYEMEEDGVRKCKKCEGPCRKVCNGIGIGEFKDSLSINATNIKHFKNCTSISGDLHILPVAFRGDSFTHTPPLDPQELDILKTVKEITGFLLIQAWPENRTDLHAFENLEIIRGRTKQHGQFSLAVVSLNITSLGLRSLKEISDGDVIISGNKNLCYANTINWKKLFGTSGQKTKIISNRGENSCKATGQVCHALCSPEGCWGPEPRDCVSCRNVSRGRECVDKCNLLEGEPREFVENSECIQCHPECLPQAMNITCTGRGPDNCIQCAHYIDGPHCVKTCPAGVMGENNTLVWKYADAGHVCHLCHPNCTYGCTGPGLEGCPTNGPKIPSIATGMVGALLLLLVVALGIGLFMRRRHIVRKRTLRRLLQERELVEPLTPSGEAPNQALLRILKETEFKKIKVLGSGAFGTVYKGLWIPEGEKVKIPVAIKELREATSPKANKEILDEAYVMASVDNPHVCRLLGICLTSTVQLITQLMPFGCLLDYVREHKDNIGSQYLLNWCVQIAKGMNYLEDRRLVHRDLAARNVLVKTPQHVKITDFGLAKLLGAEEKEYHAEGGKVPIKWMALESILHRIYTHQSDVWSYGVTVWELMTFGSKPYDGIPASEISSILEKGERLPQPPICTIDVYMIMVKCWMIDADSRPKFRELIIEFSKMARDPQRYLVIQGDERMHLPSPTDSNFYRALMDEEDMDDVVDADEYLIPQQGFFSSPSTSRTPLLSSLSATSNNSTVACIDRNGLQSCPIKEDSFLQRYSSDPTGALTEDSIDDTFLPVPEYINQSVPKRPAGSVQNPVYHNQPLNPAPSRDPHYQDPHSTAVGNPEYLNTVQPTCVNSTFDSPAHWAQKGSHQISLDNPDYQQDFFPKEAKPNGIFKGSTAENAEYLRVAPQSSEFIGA
Tyrosine-protein kinase JAK3, sequence (P52333 whole entry): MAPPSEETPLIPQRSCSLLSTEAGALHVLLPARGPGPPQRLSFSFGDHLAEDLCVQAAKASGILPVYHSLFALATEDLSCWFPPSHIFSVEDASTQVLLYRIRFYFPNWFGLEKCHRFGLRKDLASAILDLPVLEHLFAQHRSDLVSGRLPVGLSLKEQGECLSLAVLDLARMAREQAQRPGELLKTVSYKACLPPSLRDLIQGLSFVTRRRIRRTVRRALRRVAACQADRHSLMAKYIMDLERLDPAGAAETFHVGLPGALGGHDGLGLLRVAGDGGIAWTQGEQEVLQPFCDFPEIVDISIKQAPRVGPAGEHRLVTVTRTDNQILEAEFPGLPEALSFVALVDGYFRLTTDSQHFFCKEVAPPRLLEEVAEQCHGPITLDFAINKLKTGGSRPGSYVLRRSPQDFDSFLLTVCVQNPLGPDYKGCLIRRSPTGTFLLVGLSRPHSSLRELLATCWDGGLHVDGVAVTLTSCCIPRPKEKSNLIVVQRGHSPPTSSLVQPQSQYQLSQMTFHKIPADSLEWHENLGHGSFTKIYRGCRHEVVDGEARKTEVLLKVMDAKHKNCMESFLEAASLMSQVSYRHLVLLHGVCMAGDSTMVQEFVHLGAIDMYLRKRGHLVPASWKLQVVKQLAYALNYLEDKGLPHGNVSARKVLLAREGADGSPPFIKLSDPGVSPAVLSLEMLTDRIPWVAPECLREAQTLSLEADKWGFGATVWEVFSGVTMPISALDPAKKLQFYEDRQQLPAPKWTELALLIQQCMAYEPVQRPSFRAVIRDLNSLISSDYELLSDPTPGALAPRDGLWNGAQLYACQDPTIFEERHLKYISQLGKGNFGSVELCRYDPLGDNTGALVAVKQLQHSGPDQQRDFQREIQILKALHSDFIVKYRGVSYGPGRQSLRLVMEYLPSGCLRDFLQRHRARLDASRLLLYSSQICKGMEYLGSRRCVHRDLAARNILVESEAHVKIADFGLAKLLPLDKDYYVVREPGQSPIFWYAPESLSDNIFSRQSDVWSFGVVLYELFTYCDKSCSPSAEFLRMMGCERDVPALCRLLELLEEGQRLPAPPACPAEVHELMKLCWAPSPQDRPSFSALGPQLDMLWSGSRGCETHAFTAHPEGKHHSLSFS
Insulin receptor-related protein (Homo sapiens), sequence (P14616 27-742 limits assumed): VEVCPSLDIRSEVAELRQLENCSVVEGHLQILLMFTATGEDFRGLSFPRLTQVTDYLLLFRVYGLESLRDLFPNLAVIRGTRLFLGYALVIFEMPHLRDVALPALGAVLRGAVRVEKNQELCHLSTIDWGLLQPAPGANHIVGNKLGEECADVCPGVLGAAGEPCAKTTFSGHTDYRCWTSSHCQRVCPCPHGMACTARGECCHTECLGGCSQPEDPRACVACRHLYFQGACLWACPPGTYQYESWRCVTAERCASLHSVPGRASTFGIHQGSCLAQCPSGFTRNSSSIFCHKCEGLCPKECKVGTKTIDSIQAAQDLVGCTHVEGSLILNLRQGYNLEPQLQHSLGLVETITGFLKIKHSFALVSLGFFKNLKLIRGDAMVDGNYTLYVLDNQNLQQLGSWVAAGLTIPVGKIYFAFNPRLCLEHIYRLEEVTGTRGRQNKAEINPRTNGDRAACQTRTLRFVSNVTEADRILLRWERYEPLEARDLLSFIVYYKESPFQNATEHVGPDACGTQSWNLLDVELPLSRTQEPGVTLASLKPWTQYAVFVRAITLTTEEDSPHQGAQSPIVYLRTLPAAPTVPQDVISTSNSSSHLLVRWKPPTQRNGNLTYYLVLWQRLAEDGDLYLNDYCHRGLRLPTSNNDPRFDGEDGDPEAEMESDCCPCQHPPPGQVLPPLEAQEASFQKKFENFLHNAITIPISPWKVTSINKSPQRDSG
Insulin receptor-related protein (Homo sapiens), sequence (P14616 747-1297 limits assumed): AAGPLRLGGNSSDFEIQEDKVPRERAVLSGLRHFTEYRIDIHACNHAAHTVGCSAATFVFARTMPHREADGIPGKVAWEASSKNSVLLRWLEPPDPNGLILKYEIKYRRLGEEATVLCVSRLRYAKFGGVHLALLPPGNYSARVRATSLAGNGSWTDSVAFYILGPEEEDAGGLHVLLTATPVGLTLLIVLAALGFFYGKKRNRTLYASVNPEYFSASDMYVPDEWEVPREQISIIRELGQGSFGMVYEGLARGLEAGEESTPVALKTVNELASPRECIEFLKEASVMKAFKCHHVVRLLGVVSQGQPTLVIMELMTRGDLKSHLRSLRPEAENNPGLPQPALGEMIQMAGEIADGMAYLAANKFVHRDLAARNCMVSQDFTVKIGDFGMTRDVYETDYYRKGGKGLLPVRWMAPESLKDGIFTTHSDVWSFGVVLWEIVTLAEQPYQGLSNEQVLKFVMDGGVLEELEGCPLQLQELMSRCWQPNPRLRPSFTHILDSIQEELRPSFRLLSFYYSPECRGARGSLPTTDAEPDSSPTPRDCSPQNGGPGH

For CN1CCN(c2ccc(OC(F)(F)F)c(Nc3ncc4c(n3)-c3c(c(C(N)=O)nn3CCO)CC4)c2)CC1 [ONVANSERTIB], the IC50 [1] was > 10000 nM, the IC50 [2] was > 10000 nM and the IC50 [3] was > 10000 nM. For the same molecule, the IC50 [4] was > 10000 nM, the inhibition [5] was 95.5% and the Activity [6] was 145%. The Activity [7] was 64%, the Activity [8] was 114% and the Activity [9] was 96%. For the same molecule, the Activity [10] was 80%, the IC50 [11] was 991 nM and the IC50 [12] was 595 nM. The IC50 [13] was 156 nM, the IC50 [14] was 124 nM and the IC50 [15] was 2420 nM. It also gave an IC50 [16] of 175 nM, an IC50 [17] of 237 nM and an IC50 [18] of 256 nM. For the same molecule, the IC50 [19] was 61 nM, the IC50 [20] was 42 nM and the IC50 [21] was 38 nM. For the same molecule, the IC50 [22] was 40 nM, the IC50 [23] was 63 nM and the bioavailability [24] was 24%. The Activity [25] was “Toxic”, the Activity [26] was “Active” and the TGI [27] was “Active”. For the same molecule, the Time [28] was 50 days, the inhibition [29] was “inactive” and the Activity [30] was 142%.
